Results pooled from the literature.
Each line is one published result; the experiments were not run side by side.
Slc6a3: Sodium-dependent dopamine transporter (Slc6a3, Rattus norvegicus, UniProt P23977)
Antigen peptide transporter 1/Antigen peptide transporter 2: Antigen peptide transporter 1/Antigen peptide transporter 2 (Homo sapiens, UniProt Q03518+Q03519)

| Compound | target | read-out | action | technique | setting | measurement | value |
| --- | --- | --- | --- | --- | --- | --- | --- |
| O=c1c(O)c(-c2ccc(O)c(O)c2)oc2cc(O)cc(O)c12 | CX3C chemokine receptor 1 (CX3CR1, Homo sapiens, UniProt P49238) | β-arrestin recruitment | antagonist | – | – | IC50 | 4500 nM |
| CNC(C)C(=O)c1cccc(Cl)c1 (centres unmarked) | Slc6a3 | transporter uptake | inhibitor | radiometric | – | IC50 | 342 nM |
| CC[C@H](C)[C@H](NC(=O)[C@H](CC(C)C)NC(=O)[C@@H](N)CO)C(=O)NCC(=O)N[C@@H](CCCCN)C(=O)N[C@H](C(N)=O)C(C)C | Proteinase-activated receptor 2 (F2RL1, Homo sapiens, UniProt P55085) | calcium signal | agonist | – | – | EC50 | 5800 nM |
| CC(NC(C)(C)C)C(=O)c1ccccc1 (centres unmarked) | Slc6a3 | transporter uptake | inhibitor | radiometric | – | IC50 | 1310 nM |
| CSCC[C@H](NC(=O)[C@@H]1CCCN1C(=O)[C@H](CCCNC(=N)N)NC(=O)[C@H](CC(C)C)NC(=O)[C@@H]1CCCN1C(=O)[C@@H](NC(=O)[C@H](C)N)C(C)C)C(=O)N[C@H](C(=O)N[C@@H](Cc1ccc(O)cc1)C(=O)N[C@@H](C)C(=O)O)[C@@H](C)O | Antigen peptide transporter 1/Antigen peptide transporter 2 | ligand displacement | – | – | – | IC50 | 5000 nM |
| COc1ccc2cccc(C(CO)CNC(=O)CF)c2c1 (centres unmarked) | Melatonin receptor type 1B (MTNR1B, Homo sapiens, UniProt P49286) | cAMP | agonist | TR-FRET | – | EC50 | 17.8 nM |
| COC(=O)C(NC(=O)c1cn(CCCCCO)c2ccccc12)C(C)(C)C (centres unmarked) | Cannabinoid receptor 1 (Cnr1, Rattus norvegicus, UniProt P20272) | ligand displacement | – | radioligand | cell membranes | IC50 | 106 nM |
| CC[C@H](C)[C@H](NC(=O)[C@H](C)NC(=O)CN)C(=O)N[C@@H](CC(=O)O)C(=O)N[C@@H](CCCCN)C(=O)N1CCC[C@H]1C(=O)N[C@H](C(=O)N[C@@H](CC(C)C)C(=O)N[C@@H](CCCCN)C(=O)O)[C@@H](C)CC | Antigen peptide transporter 1/Antigen peptide transporter 2 | ligand displacement | – | – | – | IC50 | 8200 nM |
